Activity calls are given as the source filed them. The calls are words filed in the database; no cut-off is given here.

Here are results for two molecules from ChEMBL document CHEMBL5365542, “Difluoromethyl-1,3,4-oxadiazoles Are Selective, Mechanism-Based, and Essentially Irreversible Inhibitors of Histone Deacetylase 6” (J Med Chem, 2023).

The test system of assay [1] is T1, Histone deacetylase 6 (Danio rerio), F8W4B7 [H573A].
T1 sequence (whole entry): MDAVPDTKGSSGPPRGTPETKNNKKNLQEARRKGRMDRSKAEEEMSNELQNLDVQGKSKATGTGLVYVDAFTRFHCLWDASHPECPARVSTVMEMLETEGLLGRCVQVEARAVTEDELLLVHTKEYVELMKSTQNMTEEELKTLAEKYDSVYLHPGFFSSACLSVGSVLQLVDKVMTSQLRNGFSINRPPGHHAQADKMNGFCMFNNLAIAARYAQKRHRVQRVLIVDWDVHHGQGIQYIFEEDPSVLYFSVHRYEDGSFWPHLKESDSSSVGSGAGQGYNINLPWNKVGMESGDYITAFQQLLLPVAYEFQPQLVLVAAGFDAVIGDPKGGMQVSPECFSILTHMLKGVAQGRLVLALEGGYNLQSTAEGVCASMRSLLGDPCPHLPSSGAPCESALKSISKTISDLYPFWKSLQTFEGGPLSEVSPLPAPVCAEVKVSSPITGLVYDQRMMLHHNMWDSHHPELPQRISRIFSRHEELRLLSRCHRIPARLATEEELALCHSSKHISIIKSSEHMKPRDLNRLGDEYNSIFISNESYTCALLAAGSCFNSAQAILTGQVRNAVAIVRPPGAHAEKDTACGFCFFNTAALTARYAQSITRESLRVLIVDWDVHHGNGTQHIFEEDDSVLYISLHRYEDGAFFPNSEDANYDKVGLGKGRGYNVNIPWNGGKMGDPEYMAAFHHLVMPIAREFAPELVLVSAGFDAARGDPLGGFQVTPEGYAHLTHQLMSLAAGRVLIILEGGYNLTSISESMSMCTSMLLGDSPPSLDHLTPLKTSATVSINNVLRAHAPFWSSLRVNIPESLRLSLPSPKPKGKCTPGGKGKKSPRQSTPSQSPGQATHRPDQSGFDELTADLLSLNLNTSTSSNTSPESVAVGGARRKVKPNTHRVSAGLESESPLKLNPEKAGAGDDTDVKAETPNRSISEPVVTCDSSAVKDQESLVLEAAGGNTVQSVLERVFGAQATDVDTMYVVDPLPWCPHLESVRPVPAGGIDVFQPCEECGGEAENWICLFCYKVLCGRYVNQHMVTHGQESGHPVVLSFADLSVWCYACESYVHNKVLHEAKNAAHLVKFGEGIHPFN
The assay can be described thus: Irreversible inhibition of Danio rerio HDAC6 H573A mutant catalytic domain 2 assessed as enzyme catalysed ring opening by measuring reduction in 2-(benzylamino)-N'-(2,2,2-trifluoroacetyl)pyrimidine-5-carbohydrazide formation at 100 uM incubated overnight by LC-MS analysis. The method in brief:
(§1)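 Zebrafish HDAC6 CD2 mutants were made by site-directed mutagenesis and expressed in BL21(DE3). Enzyme at 50 μM was incubated overnight with 100 μM inhibitor in 50 mM HEPES pH 7.5, 100 mM KCl, 1 mM TCEP, 5% glycerol; an enzyme-free control was included. Protein was methanol-precipitated and filtered, and products were analysed by C18 UPLC-MS with a 2-min gradient.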

In assay [2] the target is T2, Protein deacetylase HDAC6 (Homo sapiens, UniProt Q9UBN7).
T2 sequence (Q9UBN7 whole entry): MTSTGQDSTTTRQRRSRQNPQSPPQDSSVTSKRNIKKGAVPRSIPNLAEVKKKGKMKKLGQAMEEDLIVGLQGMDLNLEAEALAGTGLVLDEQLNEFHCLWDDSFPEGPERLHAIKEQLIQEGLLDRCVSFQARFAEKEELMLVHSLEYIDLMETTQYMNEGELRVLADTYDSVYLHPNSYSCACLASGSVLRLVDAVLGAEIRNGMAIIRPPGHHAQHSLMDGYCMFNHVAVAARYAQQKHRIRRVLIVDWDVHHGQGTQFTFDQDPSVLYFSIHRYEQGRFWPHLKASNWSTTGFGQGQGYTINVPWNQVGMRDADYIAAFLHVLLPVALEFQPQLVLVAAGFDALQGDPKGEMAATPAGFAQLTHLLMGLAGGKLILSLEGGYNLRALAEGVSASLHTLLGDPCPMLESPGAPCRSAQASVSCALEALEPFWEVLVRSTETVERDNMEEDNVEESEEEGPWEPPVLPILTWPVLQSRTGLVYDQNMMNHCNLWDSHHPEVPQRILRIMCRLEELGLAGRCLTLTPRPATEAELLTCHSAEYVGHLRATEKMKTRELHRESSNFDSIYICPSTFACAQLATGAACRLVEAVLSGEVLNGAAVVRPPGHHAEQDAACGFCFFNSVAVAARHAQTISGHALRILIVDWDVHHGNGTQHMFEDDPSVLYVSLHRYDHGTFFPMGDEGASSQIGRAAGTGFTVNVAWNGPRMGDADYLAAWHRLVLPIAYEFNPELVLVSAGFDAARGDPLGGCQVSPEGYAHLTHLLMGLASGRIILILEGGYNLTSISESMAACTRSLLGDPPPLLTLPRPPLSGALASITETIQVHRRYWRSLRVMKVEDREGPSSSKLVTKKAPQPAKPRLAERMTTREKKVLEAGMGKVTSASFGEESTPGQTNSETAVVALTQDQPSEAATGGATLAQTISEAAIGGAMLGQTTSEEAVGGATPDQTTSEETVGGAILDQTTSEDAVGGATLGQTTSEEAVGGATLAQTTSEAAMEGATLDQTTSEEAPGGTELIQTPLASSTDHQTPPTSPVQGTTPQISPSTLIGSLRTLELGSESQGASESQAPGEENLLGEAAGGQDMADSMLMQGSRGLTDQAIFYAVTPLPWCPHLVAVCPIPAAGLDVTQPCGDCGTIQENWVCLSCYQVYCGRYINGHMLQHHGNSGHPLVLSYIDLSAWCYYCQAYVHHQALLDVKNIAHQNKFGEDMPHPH
The assay can be described thus: Inhibition of N-terminal GST tagged human recombinant HDAC6 (1 to 1215 residues) expressed in Sf9 insect cells using Z-Lys(Ac)-AMC as fluorogenic substrate preincubated for 60 mins followed by substrate addition and measured after 90 mins by microplate reader analysis.

In assay [3] the test system is T1, Histone deacetylase 6 (Danio rerio), F8W4B7 [H573A]. Nature of the assay: Irreversible inhibition of Danio rerio HDAC6 H573A mutant catalytic domain 2 assessed as enzyme catalysed ring opening by measuring reduction in 2-(Benzylamino)-N'-(2,2-difluoroacetyl)pyrimidine-5-carbohydrazide formation at 100 uM incubated overnight by LC-MS analysis. The method in brief:
as §1

On to `FC(F)c1nnc(-c2cnc(NCc3ccccc3)nc2)o1`, for which the inhibition result in assay [1] and in assay [3] was “Active” each time. For the same molecule, the IC50 in assay [2] was found to be 0.193 µM.
Consider `FC(F)(F)c1nnc(-c2cnc(NCc3ccccc3)nc2)o1`, for which the inhibition result in assay [1] and in assay [3] was “Active” each time. The IC50 in assay [2] came to 0.531 µM.

The term IC50 denotes the concentration needed to halve the response being measured.
